Experimental data taken from ChEMBL document CHEMBL4513216, “Probing the Open Global Health Chemical Diversity Library for Multistage-Active Starting Points for Next-Generation Antimalarials” (ACS Infect Dis, 2020).

Assay: Toxicity liver stage against HepG2, at 10uM
Format: cell-based
Set-up: test concentration 10 uM, cell line HepG2-A16-CD81EGFP
Details: human, HepG2-A16-CD81EGFP cells; read-out: INHIBITION
How it was run: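 Uninfected HepG2-A16-CD81EGFP cells, 3 × 10^3 per well, 1536-well, plated on prespotted compound at 10 μM final, parasite-free screening media added to match infected plates; puromycin 10 μM positive, DMSO 0.5% negative; run in parallel with 48 h PbLuc assay at 37 °C, 5% CO2; viability by CellTiter-Glo luminescence, normalized to controls.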

CS(=O)(=O)N1CCC(Oc2ccc(C(=O)NCC3CCC3)cc2Cl)CC1
cytotoxicity at 10 µM: 12%

NCc1ccccc1Sc1ccc(O)cc1
cytotoxicity at 10 µM: 1.31%

CC(=O)NCc1noc2c1CN(Cc1ccsc1)CC2
cytotoxicity at 10 µM: -3.21%

CN(C(=O)NCCCNc1ccccn1)C1CCS(=O)(=O)C1 (stereo not drawn)
cytotoxicity at 10 µM: 4.67%

O=C(c1ccncc1)N1C[C@H]2CC[C@@H](C1)N(C(=O)N1CCOCC1)C2
cytotoxicity at 10 µM: 2.44%

CS(=O)(=O)N1CC[C@H]2OCC[C@@]2(C(=O)NCc2ccccn2)C1
cytotoxicity at 10 µM: -84.7%

CCC(=O)NCC(=O)NCC1CCN(c2cc(Cl)ccc2C)C1 (stereo not drawn)
cytotoxicity at 10 µM: -13.2%

CCOC(=O)Cn1cnc2nc3n(c2c1=O)CCC3
cytotoxicity at 10 µM: -2.06%

Cc1cc(C)n(CC(C)CNC(=O)NCc2c(C)cc(C)[nH]c2=O)n1 (stereo not drawn)
cytotoxicity at 10 µM: -7.86%

COc1ccc(C)cc1Nc1nc2c(C)nn(C)c2c(=O)n1C
cytotoxicity at 10 µM: 3.96%

Cc1nccc(C(=O)N2CCCN(Cc3nccn3C(C)C)CC2)n1
cytotoxicity at 10 µM: -10.2%

CC[C@H]1CN(C(=O)c2cnc(N3CCN(C)CC3)nc2C)CC[C@@]1(C)O
cytotoxicity at 10 µM: -4.15%

Cc1ccc(-c2ccnc(N(C)CC3CCCO3)n2)c(C)n1 (stereo not drawn)
cytotoxicity at 10 µM: -2.59%

CN1CC2(CCN(C(=O)c3ccc4c(=O)n(C)cnc4c3)C2)OC1=O (stereo not drawn)
cytotoxicity at 10 µM: 2.41%

Cc1nc(C)n(CC2CCCN(Cc3cc(C#N)ccc3F)C2)n1 (stereo not drawn)
cytotoxicity at 10 µM: -18.3%

CN(C)CCOCc1nnc2n1CCN(Cc1ccco1)C2
cytotoxicity at 10 µM: 7.55%

O=C(O)[C@H]1C[C@@H](C(=O)NCc2ccncc2)CN(Cc2ccccc2)C1
cytotoxicity at 10 µM: -138%

N#Cc1ccc(NC2CCN(Cc3ccccn3)CC2)c(F)c1
cytotoxicity at 10 µM: 0.109%

COc1ccc(N2CCCC3(C2)CN(c2ncccn2)CCO3)cc1 (stereo not drawn)
cytotoxicity at 10 µM: 15.3%

CCOc1ccnc(N2CCN(C(=O)c3ccc(C#N)cc3)CC2)n1
cytotoxicity at 10 µM: -10.6%

CSCCc1c(-c2ccccc2)ncn1[C@H]1C[C@@H](C(=O)O)N(C)C1
cytotoxicity at 10 µM: 0.471%

CN1CCC(N[C@@H]2CO[C@H](CNC(=O)C3CCCC3)[C@H]2O)CC1
cytotoxicity at 10 µM: -4.63%

COc1ccccc1N1CCN(CC[C@H](O)c2ccccc2)CC1=O
cytotoxicity at 10 µM: -0.081%

C1CCN(CCOC2CCNCC2)C1
cytotoxicity at 10 µM: 6.59%

CC(=O)NCC(=O)N1CCN(CCN(C)C)c2ncccc2C1
cytotoxicity at 10 µM: -104%

O=C(CCc1nc(C2CC2)no1)c1ccccc1
cytotoxicity at 10 µM: -6.43%

C=C(C)CN(CC)C(=O)CN1CCCC1C(=O)N(C)C (stereo not drawn)
cytotoxicity at 10 µM: 8.52%

Cc1csc(N2CCCN(C(=O)c3csc(C)n3)CC2)n1
cytotoxicity at 10 µM: -3.96%

Cn1cncc1CN1CCC2(CCCN2c2ncccn2)CC1
cytotoxicity at 10 µM: 9.37%

Cc1ccc(CN2CC(C(=O)N3CCCC3)C3(CCOCC3)C2)s1 (stereo not drawn)
cytotoxicity at 10 µM: -0.152%

CCOc1cc(/C=C/c2ncc(C(=O)O)s2)cc(Br)c1OC
cytotoxicity at 10 µM: 7.59%

CCSc1ncc(Cl)c(C(=O)NC(CCSC)C(=O)O)n1 (stereo not drawn)
cytotoxicity at 10 µM: -8.91%

CN(Cc1cccc(Cl)c1)Cc1nnsc1Cl
cytotoxicity at 10 µM: 6.78%

COc1ccnc(NC(Cc2ccccc2)C(=O)N(C)C)n1 (stereo not drawn)
cytotoxicity at 10 µM: 6.39%

CCOc1ncccc1NC(=O)N1CCc2ccccc2C1
cytotoxicity at 10 µM: -8.62%

CCS(=O)(=O)N1C[C@H]2CN(Cc3cccnc3)C(=O)[C@H]2C1
cytotoxicity at 10 µM: -17.8%

COc1cccc(C(O)CNC(=O)CC2CCCCC2)c1 (stereo not drawn)
cytotoxicity at 10 µM: -2.11%

CCCc1nc(CN(CC)C(=O)c2ccc(S(C)(=O)=O)cc2)no1
cytotoxicity at 10 µM: -5.03%

CCCn1nc(C(=O)N2CCCC2c2noc(C)n2)ccc1=O (stereo not drawn)
cytotoxicity at 10 µM: 3.57%

COc1ccccc1CC1CCCN(CC(N)=O)C1 (stereo not drawn)
cytotoxicity at 10 µM: 5.68%

O=C1CCSCC(C(=O)N2CCN(C3CCCCC3)CC2)N1 (stereo not drawn)
cytotoxicity at 10 µM: -18.7%

Cc1ccc(N2CCC3(CCN(C(=O)C4CCOC4)CC3)CC2)nn1 (stereo not drawn)
cytotoxicity at 10 µM: -0.28%

COCC1CC2(CCN(c3cccc(C)n3)CC2)CN1C(C)C (stereo not drawn)
cytotoxicity at 10 µM: -109%

CC1(C)CNC(=O)c2nc(-c3n[nH]c(=O)[nH]3)[nH]c2C1
cytotoxicity at 10 µM: -4.07%

COCCN1C(=O)[C@@H]2CC[C@H]1CN(c1ncccn1)C2
cytotoxicity at 10 µM: 7.01%

O=C(CCn1cncn1)NCC1CCOC1 (stereo not drawn)
cytotoxicity at 10 µM: -43.4%

CC(C)N1CCc2c(C(=O)N3CCOCC3)nn(C)c2C1
cytotoxicity at 10 µM: -105%

O=C1CC(c2cccs2)Cc2[nH]c(=O)ccc21 (stereo not drawn)
cytotoxicity at 10 µM: 0.185%

O=C(O)c1cc(-c2ccc3c(c2)OCO3)cc(S(=O)(=O)NC2CC2)c1
cytotoxicity at 10 µM: 2.8%

Cc1nc(CCNC(=O)C2CC(=O)N(C(C)C)C2)cs1 (stereo not drawn)
cytotoxicity at 10 µM: 14.9%

Cc1cnc(C(=O)NC(CN2CCCC2=O)c2ccccc2)cn1 (stereo not drawn)
cytotoxicity at 10 µM: -8.8%

Cc1cc(NCC(=O)N(C)CC(F)(F)F)c(C(N)=O)cc1F
cytotoxicity at 10 µM: -2.91%

Cc1nn(C)c(C)c1CCC(=O)N1CCN(CCn2cncn2)CC1
cytotoxicity at 10 µM: 2.33%

O=C(NCC1CCCO1)c1cc(-c2ccc3c(c2)CCO3)n[nH]1 (stereo not drawn)
cytotoxicity at 10 µM: -8.13%

COCCCn1ccc(NC(=O)NCCCNc2ccccc2)n1
cytotoxicity at 10 µM: 4.97%

Cc1ccc(CC(=O)N2CCCC(n3nc(C)cc3C)C2)cn1 (stereo not drawn)
cytotoxicity at 10 µM: -8.54%

COCCOCC(=O)N1CCc2cc(Cl)cc(Cl)c2C1
cytotoxicity at 10 µM: 1.4%

COc1cc(-c2nccn2C(C)CCn2cccn2)cc2c1OCO2 (stereo not drawn)
cytotoxicity at 10 µM: 0.562%

Cc1cc(C2CCCN2C(=O)CN2CCc3ccccc32)on1 (stereo not drawn)
cytotoxicity at 10 µM: 2.74%

COCCn1c(C(=O)NCC(C)C(=O)O)cc2ccccc21 (stereo not drawn)
cytotoxicity at 10 µM: 2.64%

N#Cc1ccc(OCCNCCn2cccn2)cc1
cytotoxicity at 10 µM: -4.11%

CCC(C)N(Cc1ccsc1)C(=O)c1ccc2[nH]nnc2c1 (stereo not drawn)
cytotoxicity at 10 µM: 13.3%

CCn1cc(C(=O)NCC(C)(CC)N2CCOCC2)c2ccccc21 (stereo not drawn)
cytotoxicity at 10 µM: 6.13%

CCOc1ccc(CN(C)C(=O)c2nc(N3CCCC3)ncc2Cl)cc1
cytotoxicity at 10 µM: -33%

CCNC(=O)N1CCC(NC(=O)NCCc2cc(F)cc(F)c2)C1 (stereo not drawn)
cytotoxicity at 10 µM: -43.4%

CCc1nc(-c2cncnc2C2CCNC2)no1 (stereo not drawn)
cytotoxicity at 10 µM: 1.45%

O=C(c1ccoc1)N1CCc2ncc(Cn3cccn3)n2CC1
cytotoxicity at 10 µM: 6.9%

O=C1NC2(CCc3ccccc31)CCN(Cc1cccnc1)C2 (stereo not drawn)
cytotoxicity at 10 µM: 0.9%

CC(=O)N1C[C@H]2CC[C@@H](C1)N(S(=O)(=O)c1ccccc1Cl)C2
cytotoxicity at 10 µM: -4%

Cc1c(C(=O)NCC2CCS(=O)(=O)C2)cnn1-c1ccccc1 (stereo not drawn)
cytotoxicity at 10 µM: -10.2%

CCc1nnc(CN2CCC(c3nc4cc(Cl)ccc4o3)CC2)o1
cytotoxicity at 10 µM: -0.956%

c1cncc(-c2nnn3c2COCC(CNCC2CCOCC2)C3)c1 (stereo not drawn)
cytotoxicity at 10 µM: -75.4%

O=C(NC1CC1)c1nc2c(s1)CCCN2c1ccccc1
cytotoxicity at 10 µM: -157%

CC(C)N1CCC(Cc2cc(-c3ccccc3C(=O)O)ncn2)CC1
cytotoxicity at 10 µM: -5.28%

O=C(NCC1CCCCC1)c1nnn(-c2ccc(Br)cc2)n1
cytotoxicity at 10 µM: -0.895%

CCC(C)S(=O)(=O)N1CCc2nc(C3CCNCC3)ncc2C1 (stereo not drawn)
cytotoxicity at 10 µM: -10.7%

Oc1cc(C2CCCCN2Cc2cccs2)nc(-c2ccncc2)n1 (stereo not drawn)
cytotoxicity at 10 µM: 7.78%

CS(=O)(=O)N1CCC(CNC(=O)C2CCC2)CC1
cytotoxicity at 10 µM: -2.99%

O=C(c1cn(-c2ccccc2Cl)nn1)N1CCCSCC1
cytotoxicity at 10 µM: -4.26%

COCCNC(=O)Cn1cc2c(n1)c(C)nn2C(C)C
cytotoxicity at 10 µM: -6.24%

COc1ccc(C(C(=O)O)N(C)CCN2CCCC2)c(C)c1 (stereo not drawn)
cytotoxicity at 10 µM: 3.41%

Cc1cc(C(=O)N2CCC3(CCC(=O)N(CC(N)=O)C3)CC2)ccc1O
cytotoxicity at 10 µM: -7.5%

O=C(CNc1cc(Br)ccc1Br)NC1CCS(=O)(=O)C1 (stereo not drawn)
cytotoxicity at 10 µM: -5.88%
